Data from ChEMBL document CHEMBL1146097, “Catalytic site prediction and virtual screening of cytochrome P450 2D6 substrates by consideration of water and rescoring in automated docking” (J Med Chem, 2006).

biological target: Cytochrome P450 2D6 (Homo sapiens, UniProt P10635); assay: Inhibition of human CYP2D6 expressed in Escherichia coli JM109; type: ADME
Method in brief: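 IC50 from inhibition of CYP2D6-catalysed MAMC O-demethylation; values are means of at least three independent experiments ± standard deviation.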

Sequence of Cytochrome P450 2D6 (P10635 whole entry): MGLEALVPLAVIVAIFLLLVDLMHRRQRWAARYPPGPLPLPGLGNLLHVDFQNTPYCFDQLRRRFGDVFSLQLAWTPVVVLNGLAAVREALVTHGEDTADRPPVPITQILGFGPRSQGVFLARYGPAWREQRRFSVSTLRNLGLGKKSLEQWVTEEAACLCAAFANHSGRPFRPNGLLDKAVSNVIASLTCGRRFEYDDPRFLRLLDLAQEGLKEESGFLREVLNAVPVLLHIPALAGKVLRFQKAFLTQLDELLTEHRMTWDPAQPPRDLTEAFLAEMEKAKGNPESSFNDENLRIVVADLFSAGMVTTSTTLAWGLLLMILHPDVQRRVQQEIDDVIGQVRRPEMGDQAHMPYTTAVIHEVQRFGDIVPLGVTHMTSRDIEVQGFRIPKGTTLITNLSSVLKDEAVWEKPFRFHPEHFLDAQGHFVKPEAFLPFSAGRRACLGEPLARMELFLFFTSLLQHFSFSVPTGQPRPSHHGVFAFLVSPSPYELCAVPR

SMILES	IC50 [µM]
c1ccc(CCNCCC2c3ccccc3Sc3ccccc32)cc1	0.26
CCC(c1ccccc1)c1c(O)c2ccccc2oc1=O (configuration not stated) [PHENPROCOUMON]	528
CN(C)CCC1(O)c2ccccc2CCc2ccc3ccccc3c21 (configuration not stated)	0.06
CCCCCCCCCCCc1cccn1C1c2ccccc2CCc2ccccc21	5.8
O=C1c2ccccc2C(O)C1C1c2ccccc2C=Cc2ccccc21 (configuration not stated)	60
CCC(=O)O/N=C1\c2ccccc2CCc2ncccc21	> 400
COc1ccc2c(c1)[C@]13CCCC[C@@H]1[C@H](C2)N(C)CC3 [DEXTROMETHORPHAN]	3.4
C(=C1c2ccccc2CCc2ccccc21)c1ccccc1	> 200
Fc1ccc(C(OCCN2CCC(CCCc3ccccc3)CC2)c2ccc(F)cc2)cc1	1.21
Nc1ccccc1-c1nc(N)c2ccccc2n1	169
Cn1ccnc1C(O)C=C(c1ccccc1)c1ccccc1 (configuration not stated)	15
C[N+]1(C)C2CCC1CC(OC1c3ccccc3C=Cc3ccccc31)C2 (configuration not stated)	60
CC1C2C=C(C=C3c4ccccc4CCc4ccccc43)CC1CC2 (configuration not stated)	0.21
CC(Cc1ccccc1)NC1CC2c3ccccc3CCc3cccc1c32 (configuration not stated)	0.15
Cc1ccc2c(c1)C(n1cccc1)c1cccnc1CC2 (configuration not stated)	40
Oc1ccccc1/C=N/c1ccccc1 [2-((PHENYLIMINO)METHYL)PHENOL]	> 1000
CCc1ccccc1C1(Br)C(=O)c2ccccc2C1=O	83
